According to ChEMBL document CHEMBL1124340, “Acyclic analogues of 3'-azido-3'-deoxythymidine as potential antiviral agents. Nucleoside synthesis by Michael addition” (J Med Chem, 1989):
The source made the active and inactive calls. The calls are words filed in the database; no cut-off is given here.

Assays:
[1] = Toxicity in Vero (African green monkey) cells at concentration 100 uM; compound found nontoxic; settings: chlorocebus aethiops, in vitro
Vero [2] = assay: In vitro inhibitory activity against HSV-2 in vero cells of african green monkey at concentration 100 uM; Inactive; assay type: functional, cell-based; settings: Chlorocebus sabaeus
Vero [3] = assay: In vitro inhibitory activity against HSV-1 in vero cells of african green monkey at concentration 100 uM; Inactive; assay type: functional, cell-based; settings: Chlorocebus sabaeus
[4] = Toxicity in Vero (African green monkey) cells at concentration 100 uM; compound was found nontoxic; settings: chlorocebus aethiops, in vitro
Homo sapiens = organism: Homo sapiens; assay: In vitro inhibitory activity against HIV-1 in human peripheral blood mononuclear cells at concentration 100 uM; Inactive; assay type: functional
Procedure, shortened: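 Mitogen-stimulated PBM cells, three days old (10⁶ cells/mL), came from hepatitis- and HIV-1-seronegative donors. They were infected with HIV-1 strain LAV at about 100 TCID₅₀/mL. Compounds were added about 45 min post-infection and tested up to 100 μM. On day 5 the supernatant was clarified, virus pelleted, and reverse transcriptase activity measured. Cells came from three donors.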

Vero [5] = assay: In vitro inhibitory activity against HSV-1 in vero cells in african green monkey at concentration 100 uM; IA is inactive.; assay type: functional, cell-based; settings: Chlorocebus sabaeus
Vero [6] = assay: In vitro inhibitory activity against HSV-2 in vero cells of african green monkey at concentration 100 uM; IA is inactive.; assay type: functional, cell-based; settings: Chlorocebus sabaeus
Vero [7] = assay: In vitro inhibitory activity against HSV-2 in Vero (African green monkey) cells at concentration 100 uM; Inactive; settings: Chlorocebus sabaeus
[8] = Toxicity in Vero (African green monkey) cells at concentration 100 uM; compound found nontoxic; settings: chlorocebus aethiops, in vitro; remark: listed apart in the source
Vero [9] = assay: In vitro inhibitory activity against HSV-1 in vero cells in african green monkey at concentration 100 uM; Inactive; assay type: functional, cell-based; settings: Chlorocebus sabaeus
Vero [10] = assay: In vitro inhibitory activity against HSV-1 in Vero (African green monkey) cells at concentration 100 uM; Inactive; settings: Chlorocebus sabaeus
Vero [11] = assay: In vitro inhibitory activity against HSV-2 in vero cells in african green monkey at concentration 100 uM; Inactive; assay type: functional, cell-based; settings: Chlorocebus sabaeus

Structure (SMILES)	Toxicity [1]	Activity (Vero [2])	Activity (Vero [3])	Toxicity [4]	Activity (Homo sapiens)	Activity (Vero [5])	Activity (Vero [6])	Activity (Vero [7])	Toxicity [8]	Activity (Vero [9])	Activity (Vero [10])	Activity (Vero [11])
COC(=O)CC(SCCO)n1cc(C)c(=O)[nH]c1=O (stereo not drawn)	Non-toxic	inactive	inactive									
Cc1cn(C(CCO)SCCO)c(=O)[nH]c1=O (stereo not drawn)				Non-toxic	inactive	No activity	No activity					
Cc1cn(C(CCN=[N+]=[N-])OCCO)c(=O)[nH]c1=O (stereo not drawn)					inactive			inactive	Non-toxic	inactive	inactive	inactive
COC(=O)COC(CC(=O)OC)n1cc(C)c(=O)[nH]c1=O (stereo not drawn)					inactive			inactive	Non-toxic	inactive	inactive	inactive
COC(=O)/C=C/n1cc(C)c(=O)[nH]c1=O	Non-toxic	inactive	inactive									
Cc1cn(C(CCO)OCCO)c(=O)[nH]c1=O (stereo not drawn)					inactive			inactive	Non-toxic	inactive	inactive	inactive
